# Data as given in ChEMBL document CHEMBL1152191, “Identification and optimization of N3,N6-diaryl-1H-pyrazolo[3,4-d]pyrimidine-3,6-diamines as a novel class of ACK1 inhibitors” (Bioorg Med Chem Lett, 2008).
# Assays:
# Activated CDC42 kinase 1 [1] = biological target: T1, Activated CDC42 kinase 1 (Homo sapiens, UniProt Q07912); experiment: Inhibition of histidine-tagged ACK1 (amino acids 117 to 489) expressed in SF9 cells
# Activated CDC42 kinase 1 [2] = biological target: T1, Activated CDC42 kinase 1; experiment: Inhibition of flag-tagged ACK1 autophosphorylation expressed in human 293 cells; format: cell-based, HEK293
# How it was run: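 293 cells stably expressing Flag-ACK1 are detached with PBS/EDTA, washed, and pre-incubated in suspension with DMSO or compound. They are then re-plated for 2 h in medium with 10% FCS, with directly lysed cells as control. Autophosphorylation is read by anti-pTyr western blot after Flag IP, and IC50 determined.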
# [3] = Clearance in Sprague-Dawley rat at 0.5 mg/kg, iv; format: ADME, organism-based; set-up: dose 0.5 mg/kg, route intravenous; settings: in vivo
# How it was run: (§1)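 Male Sprague–Dawley rats received 0.5 mg/kg as an iv dose, with n = 3 animals per study. CL, Vss, MRT and AUC were derived from the plasma concentration profile.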
# [4] = Volume of distribution at steady state in Sprague-Dawley rat at 0.5 mg/kg, iv; format: ADME, organism-based; set-up: dose 0.5 mg/kg, route intravenous; settings: in vivo, read-out: Vdss; how it was run: as §1
# [5] = Mean residence time in Sprague-Dawley rat at 0.5 mg/kg, iv; format: ADME, organism-based; set-up: dose 0.5 mg/kg, route intravenous; settings: in vivo; how it was run: as §1
# [6] = AUC in Sprague-Dawley rat at 0.5 mg/kg, iv; format: ADME, organism-based; set-up: dose 0.5 mg/kg, route intravenous; settings: plasma; how it was run: as §1
# [7] = biological target: Tyrosine-protein kinase Lck (Homo sapiens, UniProt P06239); experiment: Inhibition of LCK
# Sequence of Tyrosine-protein kinase Lck (P06239 whole entry): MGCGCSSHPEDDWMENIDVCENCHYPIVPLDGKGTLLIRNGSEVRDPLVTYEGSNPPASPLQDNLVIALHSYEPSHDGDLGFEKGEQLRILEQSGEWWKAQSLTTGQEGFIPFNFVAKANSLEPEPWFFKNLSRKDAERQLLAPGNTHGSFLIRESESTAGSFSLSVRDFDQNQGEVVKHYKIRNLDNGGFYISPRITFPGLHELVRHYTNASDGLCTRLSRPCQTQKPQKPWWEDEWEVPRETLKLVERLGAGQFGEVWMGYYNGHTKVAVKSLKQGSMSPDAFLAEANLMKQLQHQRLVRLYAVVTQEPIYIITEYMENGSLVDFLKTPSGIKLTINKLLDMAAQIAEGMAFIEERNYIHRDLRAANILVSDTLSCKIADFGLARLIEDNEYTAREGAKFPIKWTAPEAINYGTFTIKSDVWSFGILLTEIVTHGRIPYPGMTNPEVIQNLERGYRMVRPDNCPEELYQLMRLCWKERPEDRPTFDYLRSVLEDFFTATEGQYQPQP
# [8] = biological target: Tyrosine-protein kinase BTK (Homo sapiens, UniProt Q06187); experiment: Inhibition of BTK
# Sequence of Tyrosine-protein kinase BTK (Q06187 whole entry): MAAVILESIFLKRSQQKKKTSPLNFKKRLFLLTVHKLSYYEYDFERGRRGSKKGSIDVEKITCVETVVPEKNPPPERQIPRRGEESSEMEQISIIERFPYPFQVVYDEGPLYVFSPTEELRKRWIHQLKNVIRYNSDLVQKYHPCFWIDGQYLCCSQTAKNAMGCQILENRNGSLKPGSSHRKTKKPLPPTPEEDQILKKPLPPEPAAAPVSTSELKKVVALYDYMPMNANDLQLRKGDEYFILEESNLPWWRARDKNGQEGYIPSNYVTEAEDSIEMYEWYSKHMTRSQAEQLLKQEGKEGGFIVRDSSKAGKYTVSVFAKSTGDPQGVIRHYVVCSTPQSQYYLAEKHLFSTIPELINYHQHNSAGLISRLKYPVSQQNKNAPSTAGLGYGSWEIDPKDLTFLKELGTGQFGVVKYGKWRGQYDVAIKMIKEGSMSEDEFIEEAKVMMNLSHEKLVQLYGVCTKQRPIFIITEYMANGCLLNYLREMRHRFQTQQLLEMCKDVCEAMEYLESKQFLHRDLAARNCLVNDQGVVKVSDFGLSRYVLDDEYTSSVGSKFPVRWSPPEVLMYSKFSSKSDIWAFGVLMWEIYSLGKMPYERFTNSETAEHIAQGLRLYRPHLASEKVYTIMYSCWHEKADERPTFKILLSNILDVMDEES
# [9] = biological target: Vascular endothelial growth factor receptor 2 (Homo sapiens, UniProt P35968); experiment: Inhibition of KDR
# Sequence of Vascular endothelial growth factor receptor 2 (P35968 whole entry): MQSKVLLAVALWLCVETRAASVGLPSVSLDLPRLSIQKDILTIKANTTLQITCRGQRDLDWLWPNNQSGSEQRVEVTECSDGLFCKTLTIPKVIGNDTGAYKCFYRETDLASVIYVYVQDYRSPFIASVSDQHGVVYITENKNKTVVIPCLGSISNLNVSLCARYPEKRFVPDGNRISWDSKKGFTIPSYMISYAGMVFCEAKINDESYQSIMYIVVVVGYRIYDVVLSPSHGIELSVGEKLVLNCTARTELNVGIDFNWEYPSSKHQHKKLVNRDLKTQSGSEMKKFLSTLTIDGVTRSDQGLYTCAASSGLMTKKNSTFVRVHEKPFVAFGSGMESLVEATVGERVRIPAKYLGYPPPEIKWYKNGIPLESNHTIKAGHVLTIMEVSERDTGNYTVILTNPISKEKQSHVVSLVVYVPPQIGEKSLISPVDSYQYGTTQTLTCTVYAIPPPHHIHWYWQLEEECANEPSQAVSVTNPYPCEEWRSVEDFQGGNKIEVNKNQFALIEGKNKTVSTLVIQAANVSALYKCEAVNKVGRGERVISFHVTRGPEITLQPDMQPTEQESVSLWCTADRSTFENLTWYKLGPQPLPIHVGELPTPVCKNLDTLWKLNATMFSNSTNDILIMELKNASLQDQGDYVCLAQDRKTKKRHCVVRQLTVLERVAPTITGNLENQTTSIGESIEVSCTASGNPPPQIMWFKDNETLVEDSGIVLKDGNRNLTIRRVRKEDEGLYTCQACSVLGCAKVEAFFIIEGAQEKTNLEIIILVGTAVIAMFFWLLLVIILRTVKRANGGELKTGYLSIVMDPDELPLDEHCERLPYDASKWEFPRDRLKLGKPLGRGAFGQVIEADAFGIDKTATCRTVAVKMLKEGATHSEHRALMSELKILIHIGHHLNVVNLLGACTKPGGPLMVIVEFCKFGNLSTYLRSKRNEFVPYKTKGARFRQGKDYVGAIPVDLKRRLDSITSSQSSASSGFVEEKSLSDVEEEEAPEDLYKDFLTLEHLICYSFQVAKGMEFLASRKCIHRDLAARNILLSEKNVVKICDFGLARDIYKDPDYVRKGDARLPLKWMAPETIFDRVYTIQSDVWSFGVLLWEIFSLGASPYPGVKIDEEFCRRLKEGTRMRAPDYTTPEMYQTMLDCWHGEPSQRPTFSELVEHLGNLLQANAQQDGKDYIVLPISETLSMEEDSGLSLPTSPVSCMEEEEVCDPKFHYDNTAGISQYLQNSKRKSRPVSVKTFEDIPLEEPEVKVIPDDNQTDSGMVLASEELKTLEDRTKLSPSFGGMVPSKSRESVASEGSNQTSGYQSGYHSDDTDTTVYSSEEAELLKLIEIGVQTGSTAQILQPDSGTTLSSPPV
# Angiopoietin-1 receptor = Angiopoietin-1 receptor (Homo sapiens, UniProt Q02763); experiment: Inhibition of Tie2
# Sequence of Angiopoietin-1 receptor (Q02763 whole entry): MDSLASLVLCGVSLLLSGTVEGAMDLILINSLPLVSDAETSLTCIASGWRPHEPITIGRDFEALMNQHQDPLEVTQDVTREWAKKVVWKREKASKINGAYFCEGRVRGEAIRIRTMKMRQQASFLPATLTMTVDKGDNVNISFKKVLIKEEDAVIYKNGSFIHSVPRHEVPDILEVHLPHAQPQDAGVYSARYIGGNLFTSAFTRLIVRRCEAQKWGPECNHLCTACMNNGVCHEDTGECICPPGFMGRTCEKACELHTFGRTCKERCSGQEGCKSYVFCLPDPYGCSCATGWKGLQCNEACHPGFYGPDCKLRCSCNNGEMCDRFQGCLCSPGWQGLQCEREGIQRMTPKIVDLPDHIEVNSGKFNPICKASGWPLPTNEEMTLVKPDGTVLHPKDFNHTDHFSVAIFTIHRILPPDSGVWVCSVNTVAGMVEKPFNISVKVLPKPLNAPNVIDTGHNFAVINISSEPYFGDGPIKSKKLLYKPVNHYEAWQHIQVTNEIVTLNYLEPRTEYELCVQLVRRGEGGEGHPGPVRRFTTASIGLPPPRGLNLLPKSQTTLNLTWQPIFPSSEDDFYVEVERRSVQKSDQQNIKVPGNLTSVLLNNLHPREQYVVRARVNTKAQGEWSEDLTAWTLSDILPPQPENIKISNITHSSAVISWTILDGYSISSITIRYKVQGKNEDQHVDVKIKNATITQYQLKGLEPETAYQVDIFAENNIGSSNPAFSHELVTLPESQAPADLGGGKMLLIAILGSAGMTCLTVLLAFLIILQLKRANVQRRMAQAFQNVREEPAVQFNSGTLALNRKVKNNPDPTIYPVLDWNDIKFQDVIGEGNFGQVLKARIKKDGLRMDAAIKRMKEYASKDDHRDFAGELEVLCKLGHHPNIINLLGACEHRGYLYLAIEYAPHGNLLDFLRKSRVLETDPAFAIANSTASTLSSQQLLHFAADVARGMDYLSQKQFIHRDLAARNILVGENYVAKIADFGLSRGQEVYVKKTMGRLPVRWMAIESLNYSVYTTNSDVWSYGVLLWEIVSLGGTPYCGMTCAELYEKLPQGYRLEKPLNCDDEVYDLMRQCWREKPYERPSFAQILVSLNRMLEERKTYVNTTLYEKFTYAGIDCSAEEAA
# [10] = biological target: T2, Tyrosine-protein kinase JAK3 (Homo sapiens, UniProt P52333); experiment: Inhibition of Jak3
# T2 sequence (P52333 whole entry): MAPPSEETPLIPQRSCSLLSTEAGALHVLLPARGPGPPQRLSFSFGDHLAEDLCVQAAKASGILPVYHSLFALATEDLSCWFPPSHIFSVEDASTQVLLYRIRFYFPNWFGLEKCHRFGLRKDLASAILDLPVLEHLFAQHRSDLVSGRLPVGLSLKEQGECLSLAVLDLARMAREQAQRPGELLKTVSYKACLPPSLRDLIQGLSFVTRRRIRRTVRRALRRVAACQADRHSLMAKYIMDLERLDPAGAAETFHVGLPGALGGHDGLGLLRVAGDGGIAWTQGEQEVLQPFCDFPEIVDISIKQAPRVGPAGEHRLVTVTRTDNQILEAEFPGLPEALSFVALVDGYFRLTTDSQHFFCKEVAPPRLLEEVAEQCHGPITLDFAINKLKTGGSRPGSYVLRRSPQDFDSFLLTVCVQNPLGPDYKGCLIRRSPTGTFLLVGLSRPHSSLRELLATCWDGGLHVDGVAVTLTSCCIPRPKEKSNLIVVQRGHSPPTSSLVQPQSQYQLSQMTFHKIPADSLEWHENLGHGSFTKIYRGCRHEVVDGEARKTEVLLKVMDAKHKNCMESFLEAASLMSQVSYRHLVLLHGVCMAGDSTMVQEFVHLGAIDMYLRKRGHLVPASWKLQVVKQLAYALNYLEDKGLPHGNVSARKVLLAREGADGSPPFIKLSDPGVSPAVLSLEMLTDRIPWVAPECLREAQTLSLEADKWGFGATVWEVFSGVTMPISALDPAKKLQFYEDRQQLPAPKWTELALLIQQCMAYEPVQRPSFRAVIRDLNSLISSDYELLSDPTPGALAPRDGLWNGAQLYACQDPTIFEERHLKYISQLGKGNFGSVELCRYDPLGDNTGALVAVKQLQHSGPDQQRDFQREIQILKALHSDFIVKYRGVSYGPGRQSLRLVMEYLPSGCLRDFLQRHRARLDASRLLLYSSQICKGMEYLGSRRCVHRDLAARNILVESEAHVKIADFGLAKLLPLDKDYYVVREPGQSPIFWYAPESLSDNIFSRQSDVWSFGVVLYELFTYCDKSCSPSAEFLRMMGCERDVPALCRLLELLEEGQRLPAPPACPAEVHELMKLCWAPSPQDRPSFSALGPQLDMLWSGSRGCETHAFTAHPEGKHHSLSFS
# [11] = Clearance in Sprague-Dawley rat at 0.4 mg/kg, iv; format: ADME, organism-based; set-up: dose 0.4 mg/kg, route intravenous; settings: in vivo
# How it was run: (§2)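 Male Sprague–Dawley rats were dosed intravenously; clearance and AUC were taken from the plasma profile.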
# [12] = AUC in Sprague-Dawley rat at 0.4 mg/kg, iv; format: ADME, organism-based; set-up: dose 0.4 mg/kg, route intravenous; settings: plasma; how it was run: as §2
# [13] = Oral bioavailability in Sprague-Dawley rat at 4 mg/kg; format: ADME, organism-based; settings: in vivo
# T1 sequence (Q07912 whole entry, the tested form may be a part): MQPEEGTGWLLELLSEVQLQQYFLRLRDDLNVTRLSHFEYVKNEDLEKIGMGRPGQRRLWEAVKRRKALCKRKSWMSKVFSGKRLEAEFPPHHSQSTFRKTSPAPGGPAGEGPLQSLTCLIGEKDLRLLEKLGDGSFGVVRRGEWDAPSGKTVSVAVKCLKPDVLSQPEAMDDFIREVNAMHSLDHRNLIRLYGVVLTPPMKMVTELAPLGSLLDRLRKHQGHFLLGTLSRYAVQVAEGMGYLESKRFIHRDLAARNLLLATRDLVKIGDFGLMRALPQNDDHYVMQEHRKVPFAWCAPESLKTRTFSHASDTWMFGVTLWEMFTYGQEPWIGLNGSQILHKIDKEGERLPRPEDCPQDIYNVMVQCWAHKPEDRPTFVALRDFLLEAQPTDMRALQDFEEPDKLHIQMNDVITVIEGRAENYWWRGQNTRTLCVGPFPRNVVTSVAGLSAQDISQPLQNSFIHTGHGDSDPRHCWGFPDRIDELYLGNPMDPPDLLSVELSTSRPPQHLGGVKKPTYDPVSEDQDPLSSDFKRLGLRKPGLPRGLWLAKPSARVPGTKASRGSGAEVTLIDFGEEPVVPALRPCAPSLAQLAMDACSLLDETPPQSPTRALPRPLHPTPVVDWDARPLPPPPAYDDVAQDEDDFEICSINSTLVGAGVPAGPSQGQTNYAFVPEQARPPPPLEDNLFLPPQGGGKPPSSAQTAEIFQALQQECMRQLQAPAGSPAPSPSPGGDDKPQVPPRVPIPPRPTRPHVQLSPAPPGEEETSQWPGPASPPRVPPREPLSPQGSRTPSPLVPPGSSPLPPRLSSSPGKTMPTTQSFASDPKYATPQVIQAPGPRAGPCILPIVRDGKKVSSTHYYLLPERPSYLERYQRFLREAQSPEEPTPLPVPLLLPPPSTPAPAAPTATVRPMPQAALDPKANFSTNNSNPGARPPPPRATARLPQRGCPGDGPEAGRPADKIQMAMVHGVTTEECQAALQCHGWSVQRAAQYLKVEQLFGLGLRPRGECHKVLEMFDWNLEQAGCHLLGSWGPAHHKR
Ki (Activated CDC42 kinase 1 [1]) [nM],IC50 (Activated CDC42 kinase 1 [2]) [nM],Structure (SMILES),also measured
3,60,COC(C)(C)CCn1nc(Nc2c(C)cccc2C)c2cnc(Nc3ccc(OCCCN4CCCCC4)c(F)c3)nc21,clearance [3]: 58.3 mL/min/kg; Vd [4]: 7.5 L/kg; MRT [5]: 2 h; AUC [6]: 148 ng·h/mL
12,50,COC(C)(C)CCn1nc(Nc2c(C)cc(C)cc2C)c2cnc(Nc3ccc(N4CCN(C)CC4)cc3)nc21,–
100,300,Cc1cccc(C)c1Nc1nn(CCCN2CCCC2)c2nc(Nc3ccccc3)ncc12,–
10,20,OC[C@H](O)CCn1nc(Nc2c(Cl)cccc2Cl)c2cnc(Nc3ccccc3)nc21,bioavailability [13]: 30%
30,60,Cc1cccc(C)c1Nc1nn(CC[C@@H](O)CO)c2nc(Nc3ccccc3)ncc12,–
10,30,CN1CCN(CCn2nc(Nc3c(Cl)cccc3Cl)c3cnc(Nc4ccccc4)nc32)CC1,–
50,30,ON1CCN(CCn2nc(Nc3c(Cl)cccc3Cl)c3cnc(Nc4ccccc4)nc32)CC1,–
80,190,Cc1cccc(C)c1Nc1nn(CC[C@@H](O)CN(C)C)c2nc(Nc3ccccc3)ncc12,–
–,–,COC(C)(C)CCn1nc(Nc2c(C)cccc2C)c2cnc(Nc3ccc(N4CCNCC4)cc3)nc21,clearance [3]: 95 mL/min/kg; Vd [4]: 20.3 L/kg; MRT [5]: 3.5 h; AUC [6]: 104 ng·h/mL
> 4000,–,COC(C)(C)CCn1nc(Nc2ccccc2)c2cnc(Nc3ccccc3)nc21,–
> 2500,–,COC(C)(C)CCn1nc(Nc2c(C)cc(C)cc2C)c2cnc(Nc3ccccc3)nc21,–
5,20,CN(C)CCCn1nc(Nc2c(Cl)cccc2Cl)c2cnc(Nc3ccccc3)nc21,–
40,140,CCN(CC)CCCn1nc(Nc2c(C)cccc2C)c2cnc(Nc3ccccc3)nc21,–
5,140,CN(C)CCn1nc(Nc2c(Cl)cccc2Cl)c2cnc(Nc3ccccc3)nc21,–
3,20,COC(C)(C)CCn1nc(Nc2c(C)cccc2C)c2cnc(Nc3ccccc3)nc21,–
7,40,COC(C)(C)CCn1nc(Nc2c(Cl)cccc2Cl)c2cnc(Nc3ccccc3)nc21,–
12,10,COC(C)(C)CCn1nc(Nc2c(Cl)cccc2Cl)c2cnc(Nc3ccc(N4CCNCC4)cc3)nc21,clearance [3]: 70 mL/min/kg; Vd [4]: 15.4 L/kg; MRT [5]: 3.6 h; AUC [6]: 117 ng·h/mL
2,20,COC(C)(C)CCn1nc(Nc2c(C)cccc2C)c2cnc(Nc3ccc(N4CCN(C)CC4)cc3)nc21,–
10,20,CN(C)[C@@H]1CCN(CCn2nc(Nc3c(Cl)cccc3Cl)c3cnc(Nc4ccccc4)nc32)C1,–
30,90,CN(C)C(=O)Cn1nc(Nc2c(Cl)cccc2Cl)c2cnc(Nc3ccccc3)nc21,–
3,20,COC(C)(C)CCn1nc(Nc2c(C)cccc2C)c2cnc(Nc3ccc(OCCN4CCCC4)c(F)c3)nc21,Ki [7]: 11 nM; Ki [8]: 125 nM; Ki [9]: > 12500 nM; Ki (Angiopoietin-1 receptor): > 2500 nM; Ki [10]: > 12500 nM
2,30,COC(C)(C)CCn1nc(Nc2c(Cl)cccc2Cl)c2cnc(Nc3ccc(OCCN4CCCC4)c(F)c3)nc21,clearance [3]: 48.3 mL/min/kg; Vd [4]: 7.7 L/kg; MRT [5]: 2.7 h; AUC [6]: 174 ng·h/mL
10,20,COC(C)(C)CCn1nc(Nc2c(C)cc(F)cc2C)c2cnc(Nc3ccc(N4CCN(C)CC4)cc3)nc21,–
400,2100,COC(C)(C)CCn1nc(Nc2ccccc2)c2cnc(Nc3ccc(N4CCN(C)CC4)cc3)nc21,–
50,70,Cc1cccc(C)c1Nc1nn(CCN2CCOCC2)c2nc(Nc3ccccc3)ncc12,–
70,140,O=C(Cn1nc(Nc2c(Cl)cccc2Cl)c2cnc(Nc3ccccc3)nc21)N1CCOCC1,–
30,50,OC[C@H]1CCCN1CCn1nc(Nc2c(Cl)cccc2Cl)c2cnc(Nc3ccccc3)nc21,–
26,5500,COC(C)(C)CCn1nc(Nc2c(C)cc(F)cc2C)c2cnc(Nc3ccccc3)nc21,–
30,40,Cc1cccc(C)c1Nc1nn(CCCN(C)C)c2nc(Nc3ccccc3)ncc12,–

Structure (SMILES),Ki (Activated CDC42 kinase 1 [1]) [nM],IC50 (Activated CDC42 kinase 1 [2]) [nM],also measured
COC(C)(C)CCn1nc(Nc2c(C)cccc2C)c2cnc(Nc3ccc(OCCN4CCCC4)cc3)nc21,3,20,Ki [7]: 0.04 nM; Ki [8]: 0.25 nM; Ki [9]: 1590 nM; Ki (Angiopoietin-1 receptor): 1160 nM; Ki [10]: 170 nM
CCOc1ccccc1Oc1nc(Nc2ccc(N3CCNCC3)cc2)ncc1C(=O)Nc1c(C)cccc1C,20,100,clearance [11]: 63.3 mL/min/kg; AUC [12]: 76 ng·h/mL; Ki [7]: 13 nM; Ki [8]: 78 nM; Ki [9]: > 25000 nM; Ki (Angiopoietin-1 receptor): > 8300 nM; Ki [10]: 74 nM
